Active and inactive are the calls of the source. No cut-off for these calls is given here.
Experiments:
[1] = Half life in Sprague-Dawley rat at 5 mg/kg,po measured up to 24 hrs by LC-MS/MS analysis; type: ADME, organism-based; conditions: in vivo
[2] = system: Rattus norvegicus; assay: Antithrombotic activity in anesthetized Wistar rat model of FeCL3-induced carotid artery thrombosis assessed as reduction in thrombus weight by measuring inhibition of thrombosis formation at 40 mg/kg, po administered as single dose measured at 1.5 hrs post dose; type: functional; parameters: scale not given: the % may be the effect or the level left
Outline: (§1)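 Compounds in 0.5% CMC-Na given to Wistar rats as a single oral gavage dose (10 mL/kg). Rats anesthetized with 2% pentobarbital i.p. at 50 mg/kg and kept on a heating pad. At 1.5 h post-dose, filter paper soaked in 20% FeCl3 applied to the isolated left carotid artery for 10 min; thrombus weight recorded. Mean ± SEM, n = 10.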

[3] = MRT in Sprague-Dawley rat at 5 mg/kg,po measured up to 24 hrs by LC-MS/MS analysis; type: ADME, organism-based; conditions: in vivo
[4] = system: Rattus norvegicus; assay: Antithrombotic activity in anesthetized Wistar rat model of tail-bleeding assessed as increase in bleeding weight at 20 mg/kg, po administered as single dose measured at 1.5 hrs post dose; type: functional
Outline: (§2)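 Male rats (250–300 g, n = 10 per dose) acclimatized at least 7 days, then dosed by oral gavage. At 1.5 h, anesthetized with 2% pentobarbital i.p. at 50 mg/kg. Tail transected 4 mm from the tip and immersed in saline at 37 °C; bleeding ended when no blood appeared for 30 s. Bleeding time and blood loss weight recorded as mean ± SEM.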

[5] = AUC (0 to infinity) in Sprague-Dawley rat at 5 mg/kg,po measured up to 24 hrs by LC-MS/MS analysis; type: ADME, organism-based; parameters: time < 24 hrs, dose 5 mg/kg, route po; conditions: in vivo
[6] = system: Rattus norvegicus; assay: Antithrombotic activity in anesthetized Wistar rat model of tail-bleeding assessed as increase in bleeding weight at 10 mg/kg, po administered as single dose measured at 1.5 hrs post dose; type: functional; outline: as §2
[7] = system: Rattus norvegicus; assay: Antithrombotic activity in anesthetized Wistar rat model of FeCL3-induced carotid artery thrombosis assessed as reduction in thrombus weight po administered as single dose measured at 1.5 hrs post dose; type: functional; outline: as §1
[8] = system: Rattus norvegicus; assay: Antithrombotic activity in anesthetized Wistar rat model of tail-bleeding assessed as increase in bleeding weight at 5 mg/kg, po administered as single dose measured at 1.5 hrs post dose; type: functional; outline: as §2
[9] = Metabolic stability in dog liver microsomes assessed as half life at […] measured up to 60 mins in presence of NADPH regeneration system by LC-MS/MS analysis; type: ADME, Canis lupus familiaris, Microsome
[10] = system: Rattus norvegicus; assay: Antithrombotic activity in anesthetized Wistar rat model of tail-bleeding assessed as increase in bleeding time at 40 mg/kg, po administered as single dose measured at 1.5 hrs post dose; type: functional; outline: as §2
[11] = Tmax in Sprague-Dawley rat at 5 mg/kg,po measured up to 24 hrs by LC-MS/MS analysis; type: ADME, organism-based; conditions: in vivo
[12] = Metabolic stability in rat liver microsomes assessed as intrinsic clearance at 0.1 µM measured up to 60 mins in presence of NADPH regeneration system by LC-MS/MS analysis; conditions: 1 h
[13] = Metabolic stability in human liver microsomes assessed as intrinsic clearance at 0.1 µM measured up to 60 mins in presence of NADPH regeneration system by LC-MS/MS analysis; conditions: 1 h
[14] = Cmax in Sprague-Dawley rat at 5 mg/kg,po measured up to 24 hrs by LC-MS/MS analysis; type: ADME, organism-based; parameters: time < 24 hrs, dose 5 mg/kg, route po; conditions: in vivo
[15] = system: Rattus norvegicus; assay: Antithrombotic activity in anesthetized Wistar rat model of tail-bleeding assessed as increase in bleeding weight at […], po administered as single dose measured at 1.5 hrs post dose; type: functional
[16] = Oral bioavailability in Sprague-Dawley rat at 5 mg/kg,po measured up to 24 hrs by LC-MS/MS analysis; type: ADME, organism-based; conditions: in vivo
[17] = system: Rattus norvegicus; assay: Antithrombotic activity in anesthetized Wistar rat model of tail-bleeding assessed as increase in bleeding weight at 40 mg/kg, po administered as single dose measured at 1.5 hrs post dose; type: functional; outline: as §2
[18] = system: Rattus norvegicus; assay: Antithrombotic activity in anesthetized Wistar rat model of tail-bleeding assessed as increase in bleeding time po administered as single dose measured at 1.5 hrs post dose; type: functional; outline: as §2
[19] = Metabolic stability in human liver microsomes assessed as half life at […] measured up to 60 mins in presence of NADPH regeneration system by LC-MS/MS analysis; type: ADME, Microsome
[20] = system: Rattus norvegicus; assay: Antithrombotic activity in anesthetized Wistar rat model of FeCL3-induced carotid artery thrombosis assessed as reduction in thrombus weight at 10 mg/kg, po administered as single dose measured at 1.5 hrs post dose; type: functional, organism-based; outline: as §1
[21] = Metabolic stability in rat liver microsomes assessed as half life at […] measured up to 60 mins in presence of NADPH regeneration system by LC-MS/MS analysis; type: ADME, Microsome
[22] = organism: Homo sapiens; assay: Antiplatelet activity in human platelet-rich plasma assessed as inhibition of ADP-induced platelet aggregation by aggregometry; type: functional
Outline: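 Human PRP from healthy donors free of aspirin/NSAIDs for at least two weeks, drawn into ACD; PRP spun at 300 g for 10 min, PPP at 2000 g. Compound in 0.5% DMSO preincubated 2 min at 37 °C with stirring (900 rpm). Aggregation induced by 10 μM ADP (final) and followed optically for 5 min.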

[23] = Metabolic stability in dog liver microsomes assessed as intrinsic clearance at 0.1 µM measured up to 60 mins in presence of NADPH regeneration system by LC-MS/MS analysis; conditions: 1 h

Cc1ccc(CS(=O)(=O)NC(=O)C2(C)CCN(c3nc4c(cc3C#N)C(=O)OC4)CC2)cc1
half-life [1]: 2.91 h | Activity [2]: 56% | MRT [3]: 3.64 h | Activity [4]: 0.43 g | AUC(0-inf) [5]: 4120 ng·h/mL | Activity [6]: 0.39 g | ED50 [7]: 27 mg/kg | Activity [8]: 0.31 g | half-life [9]: 1.62 h | Time [10]: 33.09 min | Tmax [11]: 0.25 h | intrinsic clearance [12]: 10.6 mL/min/g | intrinsic clearance [13]: 10.1 mL/min/g | Cmax [14]: 1660 ng/mL | Activity [15]: 0.24 g | bioavailability [16]: 51% | Activity [17]: 0.66 g | ED100 [18]: 7.58 mg/kg | half-life [19]: 3.47 h | Activity [20]: Active | half-life [21]: 1.48 h | IC50 [22]: 2940 nM | intrinsic clearance [23]: 116.3 mL/min/g

From ChEMBL document CHEMBL5233208, “Optimization of P2Y12 Antagonist Ethyl 6-(4-((Benzylsulfonyl)carbamoyl)piperidin-1-yl)-5-cyano-2-methylnicotinate (AZD1283) Led to the Discovery of an Oral Antiplatelet Agent with Improved Druglike Properties” (J Med Chem, 2019)
